Screening data (PubChem)
Hits are enriched below; roughly 1.3% of the tested compounds scored in any of these assays.
CAL PDZ FP-1: blocks peptide binding to human CAL PDZ domain; purified CAL PDZ, TMR-peptide fluorescence polarization, 1 h; inhibition, % at 20 µM; actives 0.02% (n = 330,000); AID 504414;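 active = highest replicate inhibition of at least 40%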
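System: tagged CAL PDZ domain. Schedule: 1 h room-temperature incubation prior to read. Signal: fluorescence polarization (mP). Measure: percent inhibition from loss of millipolarization.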
Cardiac RTF inh: cardiac RTF calcium desensitization; IANBD-labeled cardiac RTF, Ca2+ fluorescence; inhibition, % at 7.15 µM; actives 0.12% (n = 340,000); AID 493244;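 active = inhibition above the mean inhibition of all tested compounds plus 3 SD, cut at about 17% in these data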;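 note: assay run at fixed EC70 calcium of 1.6 mM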
Keap1 Nrf2 FP: disrupts human Keap1 binding to Nrf2 peptide; Q14145; Keap1 Kelch-Nrf2 peptide fluorescence polarization, 1536-well; inhibition, % at 9.4 µM; actives 0.15% (n = 340,000); in the data active = inhibition above about 12%;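 note: human Keap1 Kelch domain with fluorescein labeled Nrf2 9mer peptide probe; higher means more block of Keap1 binding to Nrf2 peptide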
Target sequence (Q14145 whole entry, looked up, the tested form may be a part): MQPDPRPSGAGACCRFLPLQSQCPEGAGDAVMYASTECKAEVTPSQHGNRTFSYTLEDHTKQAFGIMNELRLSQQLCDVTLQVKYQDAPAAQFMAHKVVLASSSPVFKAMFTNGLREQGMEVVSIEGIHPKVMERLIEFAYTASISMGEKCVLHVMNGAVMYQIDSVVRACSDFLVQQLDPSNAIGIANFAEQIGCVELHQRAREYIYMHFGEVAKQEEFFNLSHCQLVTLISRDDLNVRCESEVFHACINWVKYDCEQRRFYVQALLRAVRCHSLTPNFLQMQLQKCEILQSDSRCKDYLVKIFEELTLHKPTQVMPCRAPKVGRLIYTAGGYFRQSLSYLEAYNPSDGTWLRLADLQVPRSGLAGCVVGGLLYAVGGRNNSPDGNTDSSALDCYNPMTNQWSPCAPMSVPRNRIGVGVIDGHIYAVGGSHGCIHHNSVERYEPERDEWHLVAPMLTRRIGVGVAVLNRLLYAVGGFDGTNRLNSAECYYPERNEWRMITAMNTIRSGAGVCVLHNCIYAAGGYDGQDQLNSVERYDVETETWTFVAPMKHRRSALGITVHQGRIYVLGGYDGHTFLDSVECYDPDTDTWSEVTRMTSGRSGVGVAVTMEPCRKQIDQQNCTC
C-LANA FP: inhibitors of KSHV LANA C-terminal domain DNA binding; MBP-C-LANA/FAM-LBS DNA binding, fluorescence polarization; actives 0.078% (n = 340,000); inhibition, % at 9 µM;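 active = highest replicate inhibition at or above 60% at 9 µM, even if other replicates fall short; inactive = all replicates below 60% inhibition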
RTF Ca sens act: increases calcium sensitivity of human cardiac regulated thin filaments; P19429+P45379; IANBD-labeled TnC RTF fluorescence at EC20 calcium; 0% EC20 calcium, 100% full calcium; activation, % at 7.2 µM; actives 0.24% (n = 340,000);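 active = activation above the mean over all tested compounds plus 3 SD, cut at about 30% in these data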;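 note: rise in fluorescence read as greater calcium sensitivity of cardiac thin filaments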
CAL PDZ FP-2: blocks peptide binding to the human CAL PDZ domain; purified CAL PDZ, TMR-peptide fluorescence polarization, 1 h; inhibition, % at 24.9 µM; actives 0.92% (n = 300,000);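 active = mean inhibition of at least 30% with at least half of replicates also reaching 30%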
RTF Ca inh conf: confirmation of inhibitors of cardiac thin filament calcium sensitivity. shares compounds with Cardiac RTF inh. reconstituted cardiac thin filaments, calcium sensitivity fluorescence. inhibition, % at 7.15 µM. actives 8% (n = 360); in the data active = inhibition above about 18%
Of the large screens only hits and unclear results are named; the others gave an inactive call (follow-up assays come after a bar, where shown).

CC(=O)OCC(=O)N1N=C(c2ccc3ccccc3c2)CC1c1ccccc1 (centres undefined)	none
O=C(c1nc2ccc(Cl)cn2c1CN1CCC(CO)CC1)N1CCc2ccccc2C1	CAL PDZ FP-2 38
CCC(=O)N1CCc2cc(S(=O)(=O)CCC(=O)NCc3ccc(C)cc3)ccc21	none (no result: CAL PDZ FP-2)
CCc1ccc(NC(=O)Cn2cnc3sc(C)c(S(=O)(=O)N4CCOCC4)c3c2=O)cc1	none
O=C(NCc1ccccn1)C(=O)Nc1cc2c3c(c1)CC(=O)N3CCC2	none
O=[N+]([O-])c1nn(-c2ccc3c(c2)OCCO3)n(O)c1=NCCC1=CCCCC1	Cardiac RTF inh 18 | RTF Ca inh conf inactive
COc1ccc(N(C(=O)c2csnn2)C(C(=O)NC2CCCC2)c2cccs2)cc1 (centres undefined)	CAL PDZ FP-2 44.1
CC1(C)OC(C)(C)/C(=C/Nc2ccc(O)cc2)C1=O	Cardiac RTF inh 190 | RTF Ca inh conf inactive
Cc1ccccc1CNC(=O)C(=O)NCCC1CCCCN1S(=O)(=O)c1cccs1 (centres undefined)	none
CCC(C)(C)NC(=O)C(c1ccc(C)cc1)N(CC1CCCO1)C(=O)CCC(=O)Nc1ccccn1 (centres undefined)	none (no result: CAL PDZ FP-2)
O=C(COc1ccc(Br)cc1Br)NC(=S)N1CCCc2ccccc21	Cardiac RTF inh 17 | RTF Ca inh conf inactive
CCCC(=O)Nc1ccc(NC(=O)c2cc3ccccc3o2)c(OC)c1	none
CC(=O)Nc1ccc(S(=O)(=O)NC(C)c2ccccc2)cc1 (centres undefined)	none
Cn1c(NC(=O)c2ccc(S(=O)(=O)N3CCCCC3)cc2)cc(=O)n(C)c1=O	Cardiac RTF inh 17 | RTF Ca inh conf inactive
COc1cccc(COC(=O)C2CC(=O)N(Cc3ccc(C)cc3)C2)c1OC (centres undefined)	none
Cc1ccc(C2CC(c3ccc(NS(C)(=O)=O)cc3)=NN2C(=O)c2ccco2)cc1 (centres undefined)	Cardiac RTF inh 20 | RTF Ca inh conf inactive
CC(O)c1nc2ccccc2n1CCCCOc1ccccc1 (centres undefined)	Cardiac RTF inh 21 | RTF Ca inh conf inactive
CC(=O)Nc1c(NC(C)(C)C)c2ccccc2oc1=O	none (no result: CAL PDZ FP-2)
COc1ccc(Nc2nc3ccccc3n3cnnc23)cc1Cl	none
N#C/C(=C\c1ccc(OCc2ccccc2)cc1)C(=O)Nc1nc2c(s1)CCN(Cc1ccccc1)C2	none
O=C(Nc1ccccc1)C1=C(c2ccccc2)S(=O)(=O)CCS1(=O)=O	CAL PDZ FP-2 34.4
O=C(O)CNC(=O)c1ccc(Oc2c(F)c(F)c(Oc3ccc(C(=O)NCC(=O)O)cc3)c(F)c2F)cc1	none
CCn1nc([N+](=O)[O-])c(C(C#N)c2nc3cc(C(F)(F)F)ccc3s2)c(Cl)c1=O (centres undefined)	Cardiac RTF inh 19 | RTF Ca inh conf inactive
O=C(NCC(c1cccs1)N1CCOCC1)c1ccc([N+](=O)[O-])cc1 (centres undefined)	Cardiac RTF inh 17 | RTF Ca inh conf inactive
NNC(=O)c1ccc2nc(-c3ccc(Br)cc3)cn2c1	Cardiac RTF inh 22 | RTF Ca inh conf inactive
Cc1[nH]nc(NCCO)c1[N+](=O)[O-]	CAL PDZ FP-2 31
O=C(NCc1cccc(F)c1)C1CCC(=O)N(CCCN2CCOCC2)C1 (centres undefined)	none
Cc1cc(C)n(-c2nnc(C)n2N)n1	none
CCCN(Cc1nnc(-c2ccccc2Cl)o1)C(=O)COc1ccc(Cl)cc1	none
OCCC1CN(Cc2cc(F)ccc2F)CCN1CCCc1ccccc1 (centres undefined)	none
CSc1ccccc1NC(=O)CN(C)C(=O)c1c(C)nn(Cc2ccccc2)c1C	none (no result: CAL PDZ FP-2)
COc1ccc(S(=O)(=O)Nc2ccc(N(C)C(C)=O)cc2)cc1	none
Cc1cc(OCCCC(=O)NC2=NCCS2)ccc1Cl	Cardiac RTF inh 17 | RTF Ca inh conf inactive
Cc1ccc(CS(=O)Cc2ccc(C(=O)NCc3ccc(OC(C)C)cc3)o2)cc1 (centres undefined)	Cardiac RTF inh 27 | RTF Ca inh conf inactive
O=[N+]([O-])c1cc([N+](=O)[O-])c2oc(-c3ccccc3)c(Br)c2c1O	Cardiac RTF inh 27 | RTF Ca inh conf inactive
COc1cc(/C=C(\C#N)C(=O)Nc2ccccn2)ccc1O	none
Cc1nnc(N2CCC(C(=O)N3CCCCC3)CC2)c2nn(-c3ccc(Cl)cc3)c(C)c12	none
NCCNC(=O)Cc1ccc(NC(=O)Cc2ccc(Nc3ncnc4c3ncn4[C@@H]3O[C@H](CO)[C@@H](O)[C@H]3O)cc2)cc1	Cardiac RTF inh 23 | RTF Ca inh conf inactive
CCCCN(C)CCCNC(=O)C1(O)c2ccccc2NC(=O)N1c1ccc(Cl)cc1 (centres undefined)	none (no result: CAL PDZ FP-2)
COc1ccc(C(=NNc2ccccc2C(=O)O)c2ccc(OC)cc2)cc1	Cardiac RTF inh 17 | RTF Ca inh conf inactive
O=c1[nH]c(/C=C/c2ccc([N+](=O)[O-])cc2)c([N+](=O)[O-])c(=O)[nH]1	none
CC(=O)C1=C(C)NC(SCC(=O)c2ccc(F)cc2)=C(C#N)C1CC(C)C (centres undefined)	Cardiac RTF inh 19 | RTF Ca inh conf inactive
CN(C)S(=O)(=O)n1cc(/C=C(\NC(=O)c2ccccc2F)C(=O)NCCCn2ccnc2)c2ccccc21	none
O=C(NC(=S)Nc1ccc(CN2CCOCC2)cc1)c1ccc(-c2cccc(Cl)c2)o1	none
O=C(CN1C(=O)/C(=C2\SC(=S)N(CCS(=O)(=O)O)C2=O)c2ccccc21)Nc1cccc(Br)c1	Cardiac RTF inh 30 | RTF Ca inh conf inactive
CN(N)C(=S)Nc1ccc(Cl)cc1	Cardiac RTF inh 18 | RTF Ca inh conf inactive
O=C(CNC(=O)c1ccccc1F)OCC(=O)c1ccc(Cl)s1	none
O=C(COc1ccc(Cl)cc1)Nc1cc(NC(=O)COc2ccc(Cl)cc2)cc(C(=O)O)c1	CAL PDZ FP-2 86 (no result: CAL PDZ FP-1)
FC(F)(F)c1ccccc1NC(=S)N1CCN(c2ccccn2)CC1	none (no result: CAL PDZ FP-2)
O=C(O)C1Nc2c(Cl)cc(Cl)cc2C2C=CCC12 (centres undefined)	Cardiac RTF inh 55 (no result: CAL PDZ FP-2) | RTF Ca inh conf inactive
Cc1ccc(N2CC(C(=O)N3CCN(c4ccccc4)CC3)CC2=O)cc1 (centres undefined)	Cardiac RTF inh 17 | RTF Ca inh conf inactive
CN=c1scc(-c2cccs2)n1/N=C/c1ccccc1O	Cardiac RTF inh 17 | RTF Ca inh conf inactive
CCOc1ccc(S(=O)(=O)N2CCCCC2)cc1NC(=O)CN1C(=O)NC(C)(c2ccccc2)C1=O (centres undefined)	none
O=C(Nc1ccccc1)c1cc(S(=O)(=O)NCc2ccncc2)ccc1Cl	none
